Assay results gathered from unrelated publications.
Each line is one published result; the experiments were not run side by side.
Organism: Pichia kudriavzevii
Observed: microbial growth

SMILES	assay	system	setting	MIC
OC(Cn1cncn1)(Cn1cncn1)c1ccc(F)cc1F	broth dilution	ATCC6258	–	32 µg/mL
CCCCCCCCCN1CCNCC1	broth dilution	ATCC6258	48 h	31.3 µg/mL
CCCCCOc1c(OC)cc(NC(C)CCCNC(=O)C(N)CC(C)C)c2nc(C(C)(C)C)ccc12 (centres unmarked)	–	ATCC6258	–	10 µg/mL
C=C(C)[C@@H]1CC[C@]2(C)CC[C@]3(C)[C@H](CC[C@@H]4[C@@]5(C)CC[C@H](O)C(C)(C)[C@@H]5CC[C@]43C)[C@@H]12	broth dilution	ATCC6258	48 h	250 µg/mL
CCCCCCOc1c(OC)cc(NC(C)CCCN)c2nc(C(C)(C)C)cc(C)c12 (centres unmarked)	–	ATCC6258	–	5 µg/mL
C[C@@H]1[C@H](O)[C@@H](C)/C=C/C=C/C=C/C=C/C=C/C=C/C=C/[C@H](O[C@@H]2O[C@H](C)[C@@H](O)[C@H](N)[C@@H]2O)C[C@@H]2O[C@](O)(C[C@@H](O)C[C@@H](O)[C@H](O)CC[C@@H](O)C[C@@H](O)CC(=O)O[C@H]1C)C[C@H](O)[C@H]2C(=O)O	–	–	–	0.5 µM
CC1(C)CC[C@]2(C(=O)O)CC[C@]3(C)C(=CC[C@@H]4[C@@]5(C)CC[C@H](O)C(C)(C)[C@@H]5CC[C@]43C)[C@@H]2C1	broth dilution	ATCC6258	48 h	500 µg/mL
CCCCCCCCCCCN1CCNCC1	broth dilution	ATCC6258	48 h	7.8 µg/mL
C=C(C)[C@@H]1CC[C@]2(C)CC[C@]3(C)[C@H](CC[C@@H]4[C@@]5(C)CCC(=O)C(C)(C)[C@@H]5CC[C@]43C)[C@@H]12	broth dilution	ATCC6258	48 h	500 µg/mL
C[C@@H]1[C@H](O)[C@@H](C)/C=C/C=C/C=C/C=C/C=C/C=C/C=C/[C@H](O[C@@H]2O[C@H](C)[C@@H](O)[C@H](N)[C@@H]2O)C[C@@H]2O[C@](O)(C[C@@H](O)C[C@@H](O)[C@H](O)CC[C@@H](O)C[C@@H](O)CC(=O)O[C@H]1C)C[C@H](O)[C@H]2C(=O)O	–	ATCC6258	–	1.25 µg/mL
CCCCCCCCN1CCNCC1	broth dilution	ATCC6258	48 h	> 31.3 µg/mL
